For orientation: IC50 means the concentration that gives 50% inhibition. Read a low IC50 as higher potency.

Series [1] is described as follows: Free radical scavenging activity of DPPH relative to resveratrol was determined. In short, it runs like this:
(§1)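 Ethanolic DPPH (1.01×10^-4 M) plus sample (1:9 by volume), 30 min at room temperature, absorbance at 518 nm, decrease versus control. Triplicate, repeated at least three times. The relative value is the IC50 of resveratrol divided by the IC50 of the test compound.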

A short description of series [2]: Free radical scavenging activity of DPPH was determined; value taken from reference 11.
Series [3] in a line: Free radical scavenging activity of DPPH expressed as percent polyphenol.
Series [4] in a line: Free radical scavenging activity of DPPH was determined. The method in brief: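 DPPH bleaching assay: sample solution mixed 1:9 with ethanolic DPPH (1.01×10^-4 M), kept 30 min at room temperature, then A518 read and remaining DPPH calculated. Triplicate, repeated at least three times.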
A general note: Loss of DPPH colour is used to gauge radical scavenging.

The nature of series [5]: Free radical scavenging activity of DPPH w.r.t. resveratrol was determined. The method in brief:
as §1

A short description of series [6]: Half life of the radiolabeled compound was determined. The class given is ADME.

For the compound `Oc1cc(O)c2c(c1)O[C@H](c1ccc(O)c(O)c1)[C@H](O)C2` [(-)-EPICATECHIN], in series [1], the Relative IC50 was 4.71. For the same compound, in series [2], the midpoint of inhibition, the IC50, lay at 15.7 µM.

As for `COc1cc(/C=C/c2ccc(O)c(CCF)c2)cc(OC)c1`, the Relative IC50 in series [1] was 1.77. This compound also gave an Activity in series [3] of 50.4%. In addition, the IC50 in series [4] was found to be 69.5 µM.

In turn, `Oc1cc(O)cc(/C=C/c2ccc(O)c(Br)c2)c1` gave a Relative IC50 in series [1] of 2.41. For the same compound, in series [3], the Activity turned out to be 98%. The IC50 in series [4] was found to be 51.2 µM.

For `Oc1ccc(/C=C/c2cc(O)c(I)c(O)c2)cc1`, in series [1], the Relative IC50 came to 1.75. This compound yielded an Activity in series [3] of 72%. This compound also displayed an IC50 in series [4] of 70.6 µM.

In series [1], `OC[C@H]1O[C@@H](Oc2cc(O)cc(/C=C/c3ccc(O)c(O)c3)c2)[C@H](O)[C@@H](O)[C@@H]1O` returned a Relative IC50 of 2.42. The same compound came in with a half-inhibitory concentration (IC50) in series [2] of 30.6 µM.

In series [1], `OC[C@H]1O[C@@H](Oc2cc(O)cc(/C=C/c3ccc(O)cc3)c2)[C@H](O)[C@@H](O)[C@@H]1O` [PICEID] registered a Relative IC50 of 0.37. In series [2], this compound had an IC50 of 200 µM.

Turning to `Oc1ccc(/C=C/c2cc(O)cc(O)c2)cc1` [RESVERATROL], the IC50 is 74 µM in series [2] and 123 µM in series [4]. Besides, in series [3], the Activity was found to be 100%. This compound also had a Relative IC50 in series [5] of 1.

For the compound `Oc1cc(O)cc(/C=C/c2ccc(O)c(CCF)c2)c1`, in series [1], the Relative IC50 is 2.6. In series [3], this compound returned an Activity of 95.6%. In series [4], this compound had an IC50 of 47.4 µM.

Compound `Oc1ccc(/C=C/c2cc(O)cc(O)c2Br)cc1` had a Relative IC50 in series [1] of 3.43. Besides, the Activity in series [3] was 85.8%. In series [4], the IC50 was 35.9 µM.

In turn, `Oc1cc(O)c2c(c1)O[C@H](c1ccc(O)c(O)c1)[C@@H](O)C2` [CIANIDANOL] registered a Relative IC50 in series [1] of 3.66. The same compound yielded an IC50 in series [2] of 20.2 µM.

For `COc1ccc(/C=C/c2cc(OC)cc(OC)c2Br)cc1`, the Activity in series [3] was 26.6%.

`Oc1cc(O)cc(/C=C/c2ccc(O)c(I)c2)c1` displayed a Relative IC50 in series [1] of 1.68. For the same compound, the Activity in series [3] was 88%. For the same compound, in series [4], the IC50 was found to be 73.4 µM.

`[18FH]` [F-18] returned a T1/2 in series [6] of 1.83 h.

In turn, `Oc1cc(O)cc(/C=C/c2ccc(O)c(O)c2)c1` [PICEATANNOL] registered a Relative IC50 in series [1] of 2.55. Further, in series [2], the IC50 is 29 µM.

The values above are taken from ChEMBL document CHEMBL1146840, “Syntheses and radical scavenging activities of resveratrol derivatives” (Bioorg Med Chem Lett, 2004).
